Experimental data published in ChEMBL document CHEMBL1127574, “Design and synthesis of ellipticinium salts and 1,2-dihydroellipticines with high selectivities against human CNS cancers in vitro” (1994).

Assays:
Assay type in all cases: functional
DMS-114 = assay: Tested in vitro for cytotoxicity in DMS114 cell line of Small Cell Lung Cancer; conditions: Homo sapiens, read-out: Log TGI (converted)
In short: (§1)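 Compounds dissolved in DMSO, then diluted 500-fold into aqueous medium. The resulting aqueous solutions or suspensions were added to the cultured human tumour cell lines, and the cells were exposed for 48 h. Growth was read colorimetrically in one of two ways: a metabolic assay in which viable cells reduce a tetrazolium salt to a formazan dye, or a protein stain for total cellular protein.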

HCT-116 = assay: Tested in vitro for cytotoxicity in HCT116 cell line of Colon Cancer; conditions: Homo sapiens, read-out: Log TGI (converted); in short: as §1
KM12 = assay: Tested in vitro for cytotoxicity in KM12 cell line of Colon Cancer; conditions: Homo sapiens, read-out: Log TGI (converted); in short: as §1
SK-OV-3 = assay: Tested in vitro for cytotoxicity in SK-OV-3 cell line of Ovarian Cancer; conditions: Homo sapiens, read-out: Log TGI (converted)
In short: (§2)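 Compounds dissolved in DMSO and diluted 500-fold into aqueous medium; aliquots of the resulting solutions or suspensions added to cultured human tumor cells for 48 h. Growth read colorimetrically, either by tetrazolium reduction to formazan by viable cells or by protein staining of total cellular protein.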

ACHN = assay: Tested in vitro for cytotoxicity in ACHN cell line of Renal cancer; conditions: Homo sapiens, read-out: Log TGI (converted); in short: as §1
HCT-15 = assay: Tested in vitro for cytotoxicity in HCT-15 cell line of Colon Cancer; conditions: Homo sapiens, read-out: Log TGI (converted); in short: as §1
OVCAR-4 = assay: Tested in vitro for cytotoxicity in OVCAR-4 cell line of Ovarian Cancer; conditions: Homo sapiens, read-out: Log TGI (converted); in short: as §1
DLD-1 = assay: Tested in vitro for cytotoxicity in DLD-1 cell line of Colon Cancer; conditions: Homo sapiens, read-out: Log TGI (converted); in short: as §1
Malme-3M = assay: Tested in vitro for cytotoxicity in MALME-3M cell line of Melanoma; conditions: Homo sapiens, read-out: Log TGI (converted); in short: as §1
SF-268 [1] = assay: Tested in vitro for cytotoxicity in SF-268 cell lines; conditions: Homo sapiens; in short: as §1
HOP-62 = assay: Tested in vitro for cytotoxicity in HOP-62 cell line of Non-Small Cell Lung Cancer; conditions: Homo sapiens, read-out: Log TGI (converted); in short: as §1
HOP-92 = assay: Tested in vitro for cytotoxicity in HOP-92 cell line of Non-Small Cell Lung Cancer; conditions: Homo sapiens, read-out: Log TGI (converted); in short: as §1
SK-MEL-28 = assay: Tested in vitro for cytotoxicity in SK-MEL-28 cell line of Melanoma; conditions: Homo sapiens, read-out: Log TGI (converted); in short: as §1
OVCAR-5 = assay: Tested in vitro for cytotoxicity in OVCAR-5 cell line of Ovarian Cancer; conditions: Homo sapiens, read-out: Log TGI (converted); in short: as §1
SR = assay: Tested in vitro for cytotoxicity in SR cell line of Leukemia; conditions: Homo sapiens, read-out: Log TGI (converted); in short: as §2
RXF 393 = assay: Tested in vitro for cytotoxicity in RXF-393 cell line of Renal cancer; conditions: Homo sapiens, read-out: Log TGI (converted); in short: as §1
SN12C = assay: Tested in vitro for cytotoxicity in SN12C cell line of Renal cancer; conditions: Homo sapiens, read-out: Log TGI (converted); in short: as §2
SF-268 [2] = assay: Tested in vitro for cytotoxicity in SF-268 cell line of CNS cancer; conditions: Homo sapiens, read-out: Log TGI (converted); in short: as §1
IGROV-1 = assay: Tested in vitro for cytotoxicity in IGROV1 cell lines; conditions: Homo sapiens; in short: as §1
UACC-62 = assay: Tested in vitro for cytotoxicity in UACC-62 cell line of Melanoma; conditions: Homo sapiens, read-out: Log TGI (converted); in short: as §2
NCI-H226 = assay: Tested in vitro for cytotoxicity in NCI-H226 cell line of Non-Small Cell Lung Cancer; conditions: Homo sapiens, read-out: Log TGI (converted); in short: as §1
NCI-H522 = assay: Tested in vitro for cytotoxicity in NCI-H522 cell line of Non-Small Cell Lung Cancer; conditions: Homo sapiens, read-out: Log TGI (converted); in short: as §1
COLO 205 = assay: Tested in vitro for cytotoxicity in COLO 205 cell line of Colon Cancer; conditions: Homo sapiens, read-out: Log TGI (converted); in short: as §1
786-0 = assay: Tested in vitro for cytotoxicity in 786-0 cell line of Renal cancer; conditions: Homo sapiens, read-out: Log TGI (converted); in short: as §1
HL-60 = assay: Tested in vitro for cytotoxicity in HL-60(TB) cell line of Leukemia; conditions: Homo sapiens, read-out: Log TGI (converted)
In short: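 Compounds were dissolved in DMSO and diluted 500-fold in aqueous medium. Aliquots of the resulting solution or suspension were added to the cultured cells for 48 h. Growth was read colorimetrically, either by tetrazolium reduction to formazan in viable cells or by a total-protein stain.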

NCI-H322M = assay: Tested in vitro for cytotoxicity in NCI-H322M cell line of Non-Small Cell Lung Cancer; conditions: Homo sapiens, read-out: Log TGI (converted); in short: as §1
SNB-78 = assay: Tested in vitro for cytotoxicity in SNB-78 cell line of CNS Cancer; conditions: Homo sapiens, read-out: Log TGI (converted); in short: as §2
A498 = assay: Tested in vitro for cytotoxicity in A498 cell line of Renal cancer; conditions: Homo sapiens, read-out: Log TGI (converted); in short: as §1
CAKI-1 = assay: Tested in vitro for cytotoxicity in CAKI-1 cell line of Renal cancer; conditions: Homo sapiens, read-out: Log TGI (converted); in short: as §1
HCC 2998 = assay: Tested in vitro for cytotoxicity in HCC2998 cell line of Colon Cancer; conditions: Homo sapiens, read-out: Log TGI (converted); in short: as §1
UO-31 = assay: Tested in vitro for cytotoxicity in UO-31 cell line of Renal cancer; conditions: Homo sapiens, read-out: Log TGI (converted); in short: as §2

COc1ccc2[nH]c3c(C)c4c(c(C)c3c2c1)CN(C)C=C4
TGI (DMS-114): 2.51 µM | TGI (HCT-116): 15.8 µM | TGI (KM12): 15.8 µM | TGI (SK-OV-3): 63.1 µM | TGI (ACHN): 63.1 µM | TGI (HCT-15): > 100 µM | TGI (OVCAR-4): 25.1 µM | TGI (DLD-1): 20 µM | TGI (Malme-3M): 5.01 µM | GI50 (SF-268 [1]): 0.186 µM | TGI (HOP-62): 3.16 µM | TGI (HOP-92): 25.1 µM | TGI (SK-MEL-28): 12.6 µM | TGI (OVCAR-5): 31.6 µM | TGI (SR): 63.1 µM | TGI (RXF 393): 31.6 µM | TGI (SN12C): 0.794 µM | TGI (SF-268 [2]): 0.631 µM | GI50 (IGROV-1): 1.68 µM | TGI (UACC-62): 20 µM | TGI (NCI-H226): 0.794 µM | TGI (NCI-H522): 5.01 µM | TGI (COLO 205): 5.01 µM | TGI (786-0): 12.6 µM | TGI (HL-60): 63.1 µM | TGI (NCI-H322M): 15.8 µM | TGI (SNB-78): 5.01 µM | TGI (A498): 63.1 µM | TGI (CAKI-1): 31.6 µM | TGI (HCC 2998): 12.6 µM | TGI (UO-31): > 100 µM
